Test results from ChEMBL document CHEMBL5058577, “EUbOPEN Chemogenomics Library 2 (Multiplex)” (2022).

Test system: U2OS
Experiment: Multiplex assay against U2OS
Type: toxicity, cell-based
Conditions: human
Method in brief: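 Compound was added to live cells that had been stained at seeding with Hoechst33342, BioTracker Green Microtubule Cytoskeleton Dye, MitoTracker Red and Annexin V Alexa Fluor 680, and imaging followed on a CQ1 microscope at 37°C and 5% CO2. CellPathfinder machine-learning gating divided cells into Hoechst high-intensity objects or normal cells, normal cells into healthy, pyknosed or fragmented nuclei, and pyknosed cells into mitotic or apoptotic. Tubulin, mitochondrial-mass and membrane-permeability phenotypes are per cents of healthy-nucleus cells.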

[1] = 12 h, 1 µM, compound concentration 1 uM, replicate 1
[2] = 12 h, 1 µM, compound concentration 1 uM, replicate 2
[3] = 12 h, 10 µM, compound concentration 10 uM, replicate 1
[4] = 12 h, 10 µM, compound concentration 10 uM, replicate 2
[5] = 24 h, 1 µM, compound concentration 1 uM, replicate 1
[6] = 24 h, 1 µM, compound concentration 1 uM, replicate 2
[7] = 24 h, 10 µM, compound concentration 10 uM, replicate 1
[8] = 24 h, 10 µM, compound concentration 10 uM, replicate 2
[9] = 48 h, 1 µM, compound concentration 1 uM, replicate 1
[10] = 48 h, 1 µM, compound concentration 1 uM, replicate 2
[11] = 48 h, 10 µM, compound concentration 10 uM, replicate 1
[12] = 48 h, 10 µM, compound concentration 10 uM, replicate 2

## Cc1noc(-c2ccc(-c3ccc(CC(=O)O)cc3)cc2)c1NC(=O)O[C@H](C)c1ccccc1Cl
[1]
  Population Apoptotic (%): 95%
  Population Fragmented Nuclei (%): 21%
  Population Healthy Nuclei (%): 69%
  Population Hoechst High Intensity Objects (%): 4%
  Population Membrane Permeable-Phenotype (%): 7%
  Population Mitochondria Different-Phenotype (%): 5%
  Population Mitotic Cells (%): 5%
  Population Normal (%): 95%
  Population Pyknosed Nuclei (%): 9%
  Population Tubulin-Different-Phenotype (%): 4%
  Total Cell Count: 231
[2]
  Population Apoptotic (%): 85%
  Population Fragmented Nuclei (%): 19%
  Population Healthy Nuclei (%): 74%
  Population Hoechst High Intensity Objects (%): 0%
  Population Membrane Permeable-Phenotype (%): 2%
  Population Mitochondria Different-Phenotype (%): 2%
  Population Mitotic Cells (%): 14%
  Population Normal (%): 99%
  Population Pyknosed Nuclei (%): 7%
  Total Cell Count: 101
[3]
  Population Apoptotic (%): 78%
  Population Fragmented Nuclei (%): 29%
  Population Healthy Nuclei (%): 61%
  Population Hoechst High Intensity Objects (%): 2%
  Population Membrane Permeable-Phenotype (%): 11%
  Population Mitochondria Different-Phenotype (%): 4%
  Population Mitotic Cells (%): 21%
  Population Normal (%): 97%
  Population Pyknosed Nuclei (%): 9%
  Population Tubulin-Different-Phenotype (%): 6%
  Total Cell Count: 242
[4]
  Population Apoptotic (%): 71%
  Population Fragmented Nuclei (%): 11%
  Population Healthy Nuclei (%): 83%
  Population Membrane Permeable-Phenotype (%): 6%
  Population Mitochondria Different-Phenotype (%): 2%
  Population Mitotic Cells (%): 28%
  Population Pyknosed Nuclei (%): 5%
  Total Cell Count: 138
[5]
  Population Apoptotic (%): 96%
  Population Fragmented Nuclei (%): 19%
  Population Healthy Nuclei (%): 70%
  Population Hoechst High Intensity Objects (%): 2%
  Population Membrane Permeable-Phenotype (%): 5%
  Population Mitochondria Different-Phenotype (%): 4%
  Population Mitotic Cells (%): 3%
  Population Normal (%): 97%
  Population Pyknosed Nuclei (%): 9%
  Population Tubulin-Different-Phenotype (%): 3%
  Total Cell Count: 277
[6]
  Population Apoptotic (%): 77%
  Population Fragmented Nuclei (%): 15%
  Population Healthy Nuclei (%): 77%
  Population Hoechst High Intensity Objects (%): 0%
  Population Membrane Permeable-Phenotype (%): 4%
  Population Mitochondria Different-Phenotype (%): 3%
  Population Mitotic Cells (%): 22%
  Population Normal (%): 99%
  Population Pyknosed Nuclei (%): 7%
  Population Tubulin-Different-Phenotype (%): 6%
  Total Cell Count: 125
[7]
  Population Apoptotic (%): 92%
  Population Fragmented Nuclei (%): 24%
  Population Healthy Nuclei (%): 65%
  Population Hoechst High Intensity Objects (%): 1%
  Population Membrane Permeable-Phenotype (%): 11%
  Population Mitochondria Different-Phenotype (%): 2%
  Population Mitotic Cells (%): 7%
  Population Normal (%): 98%
  Population Pyknosed Nuclei (%): 10%
  Population Tubulin-Different-Phenotype (%): 5%
  Total Cell Count: 260
[8]
  Population Apoptotic (%): 90%
  Population Fragmented Nuclei (%): 12%
  Population Healthy Nuclei (%): 80%
  Population Hoechst High Intensity Objects (%): 2%
  Population Membrane Permeable-Phenotype (%): 7%
  Population Mitotic Cells (%): 9%
  Population Normal (%): 97%
  Population Pyknosed Nuclei (%): 7%
  Population Tubulin-Different-Phenotype (%): 4%
  Total Cell Count: 154
[9]
  Population Apoptotic (%): 97%
  Population Fragmented Nuclei (%): 15%
  Population Healthy Nuclei (%): 75%
  Population Hoechst High Intensity Objects (%): 1%
  Population Membrane Permeable-Phenotype (%): 6%
  Population Mitochondria Different-Phenotype (%): 3%
  Population Mitotic Cells (%): 2%
  Population Normal (%): 98%
  Population Pyknosed Nuclei (%): 9%
  Population Tubulin-Different-Phenotype (%): 3%
  Total Cell Count: 408
[10]
  Population Apoptotic (%): 86%
  Population Fragmented Nuclei (%): 18%
  Population Healthy Nuclei (%): 72%
  Population Hoechst High Intensity Objects (%): 0%
  Population Mitochondria Different-Phenotype (%): 4%
  Population Mitotic Cells (%): 13%
  Population Normal (%): 100%
  Population Pyknosed Nuclei (%): 8%
  Population Tubulin-Different-Phenotype (%): 4%
  Total Cell Count: 170
[11]
  Population Apoptotic (%): 92%
  Population Fragmented Nuclei (%): 19%
  Population Healthy Nuclei (%): 72%
  Population Hoechst High Intensity Objects (%): 3%
  Population Membrane Permeable-Phenotype (%): 7%
  Population Mitochondria Different-Phenotype (%): 3%
  Population Mitotic Cells (%): 7%
  Population Normal (%): 96%
  Population Pyknosed Nuclei (%): 8%
  Population Tubulin-Different-Phenotype (%): 5%
  Total Cell Count: 344
[12]
  Population Apoptotic (%): 85%
  Population Fragmented Nuclei (%): 9%
  Population Healthy Nuclei (%): 78%
  Population Hoechst High Intensity Objects (%): 4%
  Population Membrane Permeable-Phenotype (%): 6%
  Population Mitochondria Different-Phenotype (%): 2%
  Population Mitotic Cells (%): 14%
  Population Normal (%): 95%
  Population Pyknosed Nuclei (%): 11%
  Population Tubulin-Different-Phenotype (%): 4%
  Total Cell Count: 241
